From ChEMBL document CHEMBL2150963, “Anthraquinones from a marine-derived Streptomyces spinoverrucosus” (J Nat Prod, 2012)
pIC50: −log10 of the molar value. Calls of active or inactive are those of the source. No cut-off for these calls is given here.

How the values were obtained:
[1] = Cytotoxicity against human NCI-H2887 cells after 96 hrs by Cell Titer Glo assay; format: functional, cell-based; settings: NCI-H2887, 96 h
How it was run: (§1)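 Cells were grown in RPMI/L-glutamine with penicillin 1000 U/ml, streptomycin 1 mg/mL and 5% FBS, humidified, at 37 °C and 5% CO2. They were seeded in 384-well plates at 750 (Calu-3) or 500 (H2887) cells/well and left overnight. Compounds in DMSO were added at 50 μM to 1 nM final, with 0.5% DMSO final. After 96 h, CellTiter-Glo was added, plates sat 10 min at room temperature, and luminescence was normalized to DMSO-only wells.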

C127 [2] = test: Epigenetic modulation in mouse C127 cells expressing CMV promoter assessed as induction of GFP expression at 10 uM after 24 hrs by LDR assay
Calu-3 = test: Cytotoxicity against human Calu3 cells after 96 hrs by Cell Titer Glo assay; format: functional, cell-based; settings: Calu-3, 96 h; how it was run: as §1
C127 [3] = test: Epigenetic modulation in mouse C127 cells expressing CMV promoter assessed as induction of GFP expression at 1 uM after 24 hrs by LDR assay

Row | Structure (SMILES) | pIC50 [1] | Activity (C127 [2]) | pIC50 (Calu-3) | Activity (C127 [3])
1 | Cc1cc2c(c(O)c1C(=O)CCC(C)C)C(=O)c1c(O)cccc1C2=O [GALVAQUINONE A] | < 4.30 | Active | < 4.30 | 
2 | Cc1c(O)c(C(=O)CC(C)C)c2c(c1O)C(=O)c1cccc(O)c1C2=O [GALVAQUINONE C] | < 4.30 |  | < 4.30 | 
3 | Cc1cc(O)c2c(c1O)C(=O)c1cccc(O)c1C2=O [ISLANDICIN] | < 4.30 |  | < 4.30 | 
4 | Cc1c(O)c(CCC(C)C)c2c3c1OC(C)(C)N=C3c1cccc(O)c1C2=O | < 4.30 |  | < 4.30 | 
5 | Cc1c(O)c2c(c(O)c1C(=O)CCC(C)C)C(=O)c1c(O)cccc1C2=O [GALVAQUINONE B] | 5.30 | Active | 4.91 | Active
6 | Cc1c(O)c(CCC(C)C)c2c(c1O)C(=O)c1cccc(O)c1C2=O [LUPINACIDIN A] | 5.51 |  | 5.06 | 
